Measurements published in ChEMBL document CHEMBL1128495, “Synthetic chemical diversity: solid phase synthesis of libraries of C2 symmetric inhibitors of HIV protease containing diamino diol and diamino alcohol cores” (J Med Chem, 1995).

What was measured:
[1] = biological target: Human immunodeficiency virus type 1 protease (Human immunodeficiency virus 1, UniProt Q72874); assay: Inhibition of HIV protease
How it was run: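 Fluorometric HIV protease activity assay on unpurified samples. Concentrations were calculated from the weight of unpurified material, with no correction for impurities. Each sample was tested at 3–5 concentrations where feasible, and IC50 was derived from the percent-inhibition data.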

[2] = biological target: Human immunodeficiency virus type 1 protease (Human immunodeficiency virus 1) (UniProt Q72874); assay: Inhibitory activity against HIV Protease at a dose of 0.5 nM
How it was run: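 Fluorometric HIV protease activity assay run on an unpurified sample. Concentration was based on the weight of unpurified material, with no correction for impurities. Percent inhibition was read at a single concentration of 0.5 nM.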

Row | SMILES | IC50 [1] [nM] | inhibition [2] [%]
1 | CC(C)[C@H](NC(=O)CC1NC(=O)NC1=O)C(=O)N[C@@H](Cc1ccccc1)[C@@H](O)[C@H](O)[C@H](Cc1ccccc1)NC(=O)[C@@H](NC(=O)CC1NC(=O)NC1=O)C(C)C (some centres undefined) | 9.6 | 33
2 | CC(C)[C@H](NC(=O)C(O)(c1ccccc1)c1ccccc1)C(=O)N[C@@H](Cc1ccccc1)C[C@H](O)[C@H](Cc1ccccc1)NC(=O)[C@@H](NC(=O)C(O)(c1ccccc1)c1ccccc1)C(C)C | 160 | –
3 | CC(C)[C@H](NC(=O)Cc1csc(N)n1)C(=O)N[C@@H](Cc1ccccc1)C[C@H](O)[C@H](Cc1ccccc1)NC(=O)[C@@H](NC(=O)Cc1csc(N)n1)C(C)C | < 1 | 40
4 | CC(C)[C@H](NC(=O)C(O)(c1ccccc1)c1ccccc1)C(=O)N[C@@H](Cc1ccccc1)[C@@H](O)[C@H](O)[C@H](Cc1ccccc1)NC(=O)[C@@H](NC(=O)C(O)(c1ccccc1)c1ccccc1)C(C)C | 6400 | –
5 | Cc1nc(C)c(C(=O)N[C@H](C(=O)N[C@@H](Cc2ccccc2)[C@@H](O)[C@H](O)[C@H](Cc2ccccc2)NC(=O)[C@@H](NC(=O)c2sc(C)nc2C)C(C)C)C(C)C)s1 | 860 | –
6 | CC(C)[C@H](NC(=O)CSc1ncccn1)C(=O)N[C@@H](Cc1ccccc1)C[C@H](O)[C@H](Cc1ccccc1)NC(=O)[C@@H](NC(=O)CSc1ncccn1)C(C)C | < 1 | –
7 | CC(C)[C@H](NC(=O)Cc1csc(N)n1)C(=O)N[C@@H](Cc1ccccc1)[C@@H](O)[C@H](O)[C@H](Cc1ccccc1)NC(=O)[C@@H](NC(=O)Cc1csc(N)n1)C(C)C | 12 | –
8 | COc1cc(CC(=O)N[C@H](C(=O)N[C@@H](Cc2ccccc2)C[C@H](O)[C@H](Cc2ccccc2)NC(=O)[C@@H](NC(=O)Cc2cc(OC)c(OC)c(OC)c2)C(C)C)C(C)C)cc(OC)c1OC | < 1 | 71
9 | CC(C)[C@H](NC(=O)CC1NC(=O)NC1=O)C(=O)N[C@@H](Cc1ccccc1)C[C@H](O)[C@H](Cc1ccccc1)NC(=O)[C@@H](NC(=O)CC1NC(=O)NC1=O)C(C)C (some centres undefined) | < 1 | 43
10 | Cc1nc(C)c(C(=O)N[C@H](C(=O)N[C@@H](Cc2ccccc2)C[C@H](O)[C@H](Cc2ccccc2)NC(=O)[C@@H](NC(=O)c2sc(C)nc2C)C(C)C)C(C)C)s1 | 13 | –
